Results reported in ChEMBL document CHEMBL1148953, “Activity-guided fractionation of the leaves of Ormosia sumatrana using a proteasome inhibition assay” (J Nat Prod, 2004).
Active and inactive are the calls of the source. The rule behind the calls is not given here.

Tests used:
[1] = (§1) Inhibition of human HL60 cells-derived chymotrypsin-like proteasome activity; format: subcellular; conditions: hl-60
In short: (§2)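 Proteasome-enriched fraction from HL-60 cells, prepared by 100 000g spin, then 5% and 12% PEG (w/v) fractionation and 2-fold dilution in 10 mM Tris-EDTA pH 7.5. Fraction at final 50 µg/mL in 155 mM Tris, 10 mM EDTA, pH 7.4. Preincubated with inhibitor 30 min at room temperature, then 10 µM Suc-LLVY-AMC for 1 h. Free AMC read at ex 360/em 460 nm. IC50 reported.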

HL-60 [2] = test: as §1; format: subcellular; in short: as §2
KB = test: In vivo cytotoxicity against human KB cells by hollow fiber assay; format: functional
Col2 = test: In vivo cytotoxicity against human Col2 cells by hollow fiber assay; format: functional
[3] = In vivo cytotoxicity against human RPE1 cells expressing human telomerase reverse transcriptase by hollow fiber assay; format: functional, TERT-RPE1
HL-60 [4] = test: Inhibition of human HL60 cells-derived chymotrypsin-like proteasome activity at 28 uM; format: subcellular

| IC50 [1] [µM] | Activity (HL-60 [2]) | inhibition (HL-60 [4]) [%] | Compound | ED50 (KB) [µg/mL] | ED50 (Col2) [µg/mL] | ED50 [3] [µg/mL] |
| --- | --- | --- | --- | --- | --- | --- |
| 30 | – | – | CCCCCCCC/C=C\CCCC[C@@H](O)[C@@H](O)C(CO[C@@H]1O[C@H](CO)[C@@H](O)[C@H](O)[C@H]1O)NC(=O)[C@@H](O)CCCCCCCCCCCCCCCCCCCCCC (stereo not given in full) [SUMATRANOSIDE] | – | – | – |
| – | inactive | – | CCCCCCCC/C=C\CCCC[C@@H](OC(C)=O)[C@@H](OC(C)=O)[C@H](COC(C)=O)NC(C)=O | >5 | >5 | >5 |
| – | – | < 10 | O=C(/C=C/c1ccccc1)O[C@@H]1Cc2c(O)cc3c(c2O[C@@H]1c1ccc(O)c(O)c1)[C@H]1c2c(O)cc(O)cc2O[C@@](c2ccc(O)c(O)c2)(O3)[C@@H]1O | – | – | – |
| – | inactive | – | CCCCCCCCCCCCCCCCCCCCCC[C@@H](OC(C)=O)C(=O)OC | >5 | >5 | >5 |
